Data published in ChEMBL document CHEMBL4811231, “Discovery and structural optimization of 3-O-β-chacotriosyl oleanane-type triterpenoids as potent entry inhibitors of SARS-CoV-2 virus infections” (Eur J Med Chem, 2021).
Calls of active or inactive are those of the source. The rule behind the calls is not given here.

system: Vesicular stomatitis virus; assay: Antiviral activity against pseudotype VSV harbouring glycoprotein infected human 293T/ACE2 cells assessed as inhibition of viral infection measured after 48 hrs by luciferase reporter gene assay; assay type: functional, organism-based
Outline: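 293T-ACE2 cells (20,000/well) were seeded and treated 24 h later with graded compound concentrations mixed with pseudovirus supernatant, then incubated 48 h. The HIV-based pseudovirus (pNL4-3.Luc.R-E-) carried SARS-CoV-2 S or VSV-G and was made by co-transfecting HEK293T cells; supernatant was harvested at 48 h and filtered (0.45 µm). Read-out was luciferase activity in cell lysates. Sal-C was the positive control.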

Q: With `C[C@@H]1O[C@@H](O[C@H]2[C@H](O[C@H]3CC[C@]4(C)[C@H]5CC=C6[C@@H]7CC(C)(C)CC[C@]7(C(=O)NCc7ccccc7)CC[C@@]6(C)[C@]5(C)CC[C@H]4C3(C)C)O[C@H](CO)[C@@H](O[C@@H]3O[C@@H](C)[C@H](O)[C@@H](O)[C@H]3O)[C@@H]2O)[C@H](O)[C@H](O)[C@H]1O` as the compound, how does the inhibition read?
A: inactive

Q: For `COc1ccccc1NC(=O)[C@]12CCC(C)(C)C[C@H]1C1=CC[C@@H]3[C@@]4(C)CC[C@H](O[C@@H]5O[C@H](CO)[C@@H](O[C@@H]6O[C@@H](C)[C@H](O)[C@@H](O)[C@H]6O)[C@H](O)[C@H]5O[C@@H]5O[C@@H](C)[C@H](O)[C@@H](O)[C@H]5O)C(C)(C)[C@@H]4CC[C@@]3(C)[C@]1(C)CC2`, which inhibition is on record?
A: inactive

Q: `C[C@@H]1O[C@@H](O[C@H]2[C@H](O[C@H]3CC[C@]4(C)[C@H]5CC=C6[C@@H]7CC(C)(C)CC[C@]7(C(=O)NCc7ccccc7F)CC[C@@]6(C)[C@]5(C)CC[C@H]4C3(C)C)O[C@H](CO)[C@@H](O[C@@H]3O[C@@H](C)[C@H](O)[C@@H](O)[C@H]3O)[C@@H]2O)[C@H](O)[C@H](O)[C@H]1O` was tested. Which inhibition did it give?
A: inactive

Q: Which inhibition does the source give for `C[C@@H]1O[C@@H](O[C@H]2[C@H](O[C@H]3CC[C@]4(C)[C@H]5CC=C6[C@@H]7CC(C)(C)CC[C@]7(C(=O)NCc7cccs7)CC[C@@]6(C)[C@]5(C)CC[C@H]4C3(C)C)O[C@H](CO)[C@@H](O[C@@H]3O[C@@H](C)[C@H](O)[C@@H](O)[C@H]3O)[C@@H]2O)[C@H](O)[C@H](O)[C@H]1O` here?
A: inactive
